Compound activity (PubChem BioAssay)
SIRT5 inh: sirtuin-5 (human) deacylase inhibition; 330,000 tested, 1.1% active; Purified SirT5, succinyl-peptide AMC, trypsin-coupled fluorescence; inhibition, % at 15 µM; in the data active means inhibition above about 15%
FGF22 binding: shifts melting point of recombinant human FGF22; Q9HCT0; activity (Tm shift, normalised), % at 9.99 µM; recombinant FGF22 thermal shift, SYPRO orange fluorescence; percent of sucrose octasulfate shift, DMSO zero; AID 651658; 340,000 tested, 1.5% active;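 active means mean Tm shift, scaled 0 neutral to 100 positive control, at about 1.3% or above, every replicate too, limit read from the data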
E-selectin induc: induces E-selectin expression in human endothelial cells; P16581; HUVEC E-selectin immunofluorescence imaging; normalized: neutral wells 0, TNF-alpha wells 100; activation, % at 7.58 µM; 260,000 tested, 0.37% active;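 active means mean E-selectin-positive cell signal at least 10% of the positive control, reached in at least 60% of replicates, without over 20% cell loss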
Target sequence (P16581 whole entry, looked up): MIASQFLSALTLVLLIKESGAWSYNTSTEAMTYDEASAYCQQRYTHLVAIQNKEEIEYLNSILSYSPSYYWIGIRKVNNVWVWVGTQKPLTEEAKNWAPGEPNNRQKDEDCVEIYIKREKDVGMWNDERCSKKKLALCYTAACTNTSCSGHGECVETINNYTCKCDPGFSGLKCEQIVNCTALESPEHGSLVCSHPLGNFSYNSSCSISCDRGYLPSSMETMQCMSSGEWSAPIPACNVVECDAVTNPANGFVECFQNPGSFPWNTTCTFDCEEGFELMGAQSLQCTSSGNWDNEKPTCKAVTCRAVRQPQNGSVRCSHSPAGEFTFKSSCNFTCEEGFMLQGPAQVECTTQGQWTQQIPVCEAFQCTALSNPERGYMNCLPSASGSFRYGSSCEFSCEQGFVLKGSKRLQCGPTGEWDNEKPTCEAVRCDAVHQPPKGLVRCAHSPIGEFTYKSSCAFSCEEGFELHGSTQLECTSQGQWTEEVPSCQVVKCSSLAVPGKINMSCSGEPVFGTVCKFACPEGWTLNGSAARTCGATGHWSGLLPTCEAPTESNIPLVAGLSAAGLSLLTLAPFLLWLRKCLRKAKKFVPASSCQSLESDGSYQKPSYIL
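System: HUVEC / Compound: single concentration / Signal: immunofluorescence imaging / Read-out: percent E-selectin-positive cells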
FN deposition inh: fibronectin deposition inhibition; AH1F fibroblasts, Alexa488-fibronectin deposition fluorescence, overnight; inhibition, % at 12.6 µM; 350,000 tested, 0.086% active;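 active means mean inhibition across replicates of 30% or more, regardless of how many single replicates reach that level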;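 further: positive control wells lacked labelled fibronectin entirely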
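Assay system: AH1F fibroblasts assembling fluorescent fibronectin matrix; Amount: 10000 AH1F cells per well; Buffer or medium: DMEM, 2% serum; Probe or stimulus: Alexa488-fibronectin, 24 nM final in well; Doses: single compound dose, delivered by pin transfer; Incubation: 1 h adhesion, overnight exposure; Measured by: fluorescence 485/525 nm; Read-out: fibronectin deposition inhibition.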
Ecoli rRNA inh: inhibitors of bacterial rRNA selective over humanized ribosomes | GFP signal change (wild-type ribosome), % (concentration not given with the values) | E. coli WT GFP vs humanized-ribosome RFP mutants, fluorescence, 24 h; hits give low values; DMSO median 0, no signal -100 | 350,000 tested, 1.6% active;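 active means significant combined selectivity score with lowered wild-type GFP, culture density cut under 30%, mutant RFP and density less affected; inactive means any of these conditions unmet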
Statin myotox sup: protects C2C12 myotubes from simvastatin toxicity; ATP luminescence, 48 h; scaled: DMSO 0, geranylgeraniol control 100; rescue of ATP level, % at 7.49 µM; 330,000 tested, 0.78% active;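 active means mean ATP rescue above about 67%, or every replicate alone reaching that limit, limit read from the data, passing the limit was not always enough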;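 further: myotubes were challenged with 10 µM simvastatin during compound exposure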
* marks the source's active call; other numbers are inactive results; . = no result given. A selection: hits, their analogues and other compounds. The true share with any hit is near 4%.

SMILES | SIRT5 inh | FGF22 binding | E-selectin induc | FN deposition inh | Ecoli rRNA inh | Statin myotox sup
C[C@@H]1CN([C@@H](C)CO)C(=O)c2cccc(NC(=O)Nc3ccc4c(c3)OCO4)c2O[C@H]1CN(C)Cc1ccc2c(c1)OCO2 | -1 | 0 | 0 | . | -5 | -15
O=C1C(C=NCCN2CCOCC2)=C(O)c2ccccc21 | . | . | . | -1 | . | 8
CCNC(=O)CC1C(=O)N(c2ccc(F)cc2)C(=S)N1CCc1ccncc1 (configuration not stated) | -2 | 0 | . | . | 13 | .
CC1CC(C)CN(CCOCCSc2ccccc2)C1 (configuration not stated) | -4 | 0 | -2 | -6 | 11 | .
Cc1ccc(Cn2nnc3c(=O)n(CC(=O)OCc4ccccc4)cnc32)cc1 | 0 | 0 | . | . | -1 | 9
CC(C)NC(=O)Nc1ccc2c(c1)C(=O)N([C@H](C)CO)C[C@H](C)[C@H](CN(C)S(=O)(=O)c1cn(C)cn1)OCCCC[C@H](C)O2 | -1 | 0 | . | -7 | 0 | .
O=C(c1ccc(OC2CCN(Cc3ccccn3)CC2)cc1)N1CCCCO1 | -5 | 43* | 5 | . | 30 | 1
S=c1[nH]nc(-c2ccco2)n1/N=C/C(Cl)=C/c1ccccc1 | -1 | . | 0 | -4 | -36* | .
Cc1ccc(NS(=O)(=O)c2ccc(C(=O)N3CCCN(C)CC3)cc2)cc1 | . | . | . | 5 | . | .
COc1ccc(-c2ccc(NCCN3CCOCC3)nn2)cc1OC | 16* | 0 | . | 1 | 1 | 4
C[C@H](CO)N1C[C@H](C)[C@H](CN(C)C(=O)CN(C)C)Oc2cc(C#C[C@@H](C)O)ccc2S1(=O)=O | -2 | 0 | 0 | . | -1 | 3
C[C@H](CO)N1C[C@H](C)[C@@H](CN(C)Cc2ccc(Cl)c(Cl)c2)Oc2ccc(NS(=O)(=O)c3ccc(Cl)cc3)cc2CC1=O | 25* | 0 | 0 | -6 | 1 | 84*
O=C(NCCS(=O)(=O)NC1CCCCC1)c1ccccc1 | -4 | . | -3 | -4 | 11 | 5
O=C(c1ccco1)N1N=C(c2ccccc2O)CC1c1cccs1 (configuration not stated) | . | 0 | -1 | . | -57 | 70*
C[C@@H]1CCCCO[C@H](CN(C)S(=O)(=O)c2ccc(Cl)cc2)[C@H](C)CN([C@@H](C)CO)C(=O)c2cc(NS(=O)(=O)c3ccccc3)ccc2O1 | 16* | 0 | 0 | -3 | -1 | .
Cc1ccc(-c2oc3ccccc3c(=O)c2OCC(=O)O)cc1 | 0 | 0 | . | . | -10 | 5
CN1C(=O)c2cc(NC(=O)NC3CCCC3)ccc2OC[C@H]2O[C@@H](CC(=O)O)CC[C@@H]21 | -5 | 0 | 0 | -7 | 6 | 23
COc1ccccc1Cn1c(=S)[nH]c2ccc(F)cc2c1=O | -2 | 0 | 0 | 3 | -14* | 3
O=C(Cc1c(F)cccc1Cl)Nc1cccnc1 | -7 | 0 | . | . | 5 | 12
Fc1ccc(-c2nc3c(-c4ccccc4)cnn3cc2CCN2CCOCC2)cc1 | 1 | 0 | 7 | 6 | -18 | .
COc1ccc(S(=O)(=O)N(C)C[C@H]2Oc3ccc(NC(=O)Nc4ccccc4)cc3C(=O)N([C@H](C)CO)C[C@H]2C)cc1 | 0 | 0 | 0 | . | 0 | -2
CCSc1nnc(NC(=O)CSc2sc3c(O)cc(=O)[nH]c3c2C#N)s1 | 32* | . | 0 | -6 | 2 | 8
O=[N+]([O-])c1cc(/C=N/O)ccc1Sc1ccccc1 | . | . | . | . | . | 171*
Cc1c(C(=O)N(Cc2ccccc2)C2CCS(=O)(=O)C2)oc2ccccc12 (configuration not stated) | 16* | 0 | 0 | 6 | 1 | 11
COc1ccc(-c2cc(C(=O)Nc3ccc(S(=O)(=O)Nc4ncccn4)cc3)c3ccccc3n2)cc1 | -5 | 0 | 5 | 7 | 11 | 3
SMILES | SIRT5 inh | FGF22 binding | E-selectin induc | FN deposition inh | Ecoli rRNA inh | Statin myotox sup
COc1ccc(C#Cc2ccc3c(c2)O[C@@H](CN(C)S(=O)(=O)c2ccccc2F)[C@@H](C)CN([C@H](C)CO)S3(=O)=O)cc1 | 12 | 0 | 0 | . | 6 | 5
C#CCN1CCc2onc(-c3ccc(Br)cc3)c2C1=O | . | 43* | 0 | 3 | -8 | .
C/C=C/c1ccc2c(c1)O[C@@H](CN(C)C(=O)Nc1ccc(C(F)(F)F)cc1)[C@@H](C)CN([C@@H](C)CO)S2(=O)=O | 8 | 1.3* | 1 | 2 | 0 | 26
C[C@@H]1CN([C@H](C)CO)C(=O)c2cc(NC(=O)Nc3ccc(C(F)(F)F)cc3)ccc2O[C@@H]1CN(C)C(=O)Nc1ccc2c(c1)OCO2 | 15* | 0 | 0 | . | 4 | -32
COc1ccc(-c2ncc(CN3CCN(CCC(C)C)C(CCO)C3)cn2)cc1 (configuration not stated) | 0 | 0 | 0 | 3 | -1 | -7
CCN1C[C@@H](C)[C@H](OC)CN(C)C(=O)c2cc(NC(=O)NC(C)C)ccc2OC[C@H]1C | 2 | 0 | 0 | 1 | 1 | 2
CO[C@@H]1CN(C)C(=O)c2cc(NS(=O)(=O)c3cn(C)cn3)ccc2OC[C@H](C)N(Cc2cccc(F)c2)C[C@H]1C | . | -1 | 0 | 6 | -6 | 9
[N-]=[N+]=CC(=O)c1ccnc(C(=O)C=[N+]=[N-])c1 | . | . | . | . | . | 94*
CCN1/C(=C2\C(=O)N(C)C(=S)N2c2ccccc2)C=Cc2ccccc21 | 1 | 0 | -1 | 7 | 4 | -4
CCOc1ccc(OCC(=O)NCCc2nc3ccccc3[nH]2)cc1 | . | . | . | 6 | . | .
O=C(C[C@H]1CC[C@H]2[C@@H](COC[C@@H](O)CN2S(=O)(=O)c2ccccc2)O1)Nc1ccccc1 | 5 | 0 | 0 | 4 | -3 | -13
CC(=O)Nc1ccc(S(=O)(=O)Nc2ccc3nc(C)sc3c2)cc1 | 1 | 0 | 0 | -2 | -2 | 90*
O=C1c2ccccc2/C(=C\c2ccc(Br)s2)N1c1ccccc1 | 2 | 0 | . | 0 | -28 | 17
CCc1nnc(NC(=O)CCC(=O)Nc2ccc(Cl)cc2)s1 | -3 | 43* | 0 | 3 | 7 | .
COc1ccc2nc3cc([N+](=O)[O-])ccc3c(NNc3ccc([N+](=O)[O-])cc3)c2c1 | . | 0 | 0 | 0 | -18* | 4
CNc1nc(NCc2ccccc2)c2sccc2n1 | 20* | 0 | 0 | 13 | 6 | -2
